Measurements pooled from the literature.
Each line is one published result; the experiments were not run side by side.
Target: Homeodomain-interacting protein kinase 2 (HIPK2, Homo sapiens, UniProt Q9H2X6)

Structure (SMILES) | assay | conditions | quantity | result
COc1ncccc1-c1cnn2ccc(N3CCN(C(=O)OC(C)C)CC3)nc12 | binding, competition with immobilised ligand | 1 µM | remaining binding | 88%
O=c1[nH]c2ccccc2n1C1CCN(Cc2ccc(-c3[nH]c4cc5ncnc5cc4nc3-c3ccccc3)cc2)CC1 | cell-free assay | 0.5 µM | remaining signal | 110%
Cn1cc(-c2cccc(N3CCc4c(sc5c4CC(C)(C)C5)C3=O)c2CO)cc(Nc2ccncn2)c1=O | enzyme activity, inhibitor | 1 µM | inhibition | -4%
Cc1nn(C)cc1-c1nc2c(N3CCN(Cc4ccc(Cl)cc4)CC3)c(Cl)cnc2[nH]1 | binding, competition with immobilised ligand | 1 µM | remaining binding | 70%
Cn1cncc1[C@@](O)(COc1ccc(C#N)cc1-c1ccc(OC(F)(F)F)cc1)c1ccc(C#N)cc1 | cell-free assay, competition with immobilised ligand | 1 µM | remaining binding | 100%
CC(C)(C)c1cc(C=C(C#N)C#N)cc(Br)c1O | enzyme activity, inhibitor | 0.5 µM | remaining activity | 110%
Nc1ncc(-c2nc(N3CCOCC3)nc(N3CCOCC3)n2)c(C(F)F)n1 | binding, competition with immobilised ligand | 10 µM | remaining binding | 59%
N#CC1(c2ccccn2)CCN(Cc2cc(C(=O)O)c(=O)n3ccccc23)CC1 | cell-free assay, competition with immobilised ligand | 1 µM | remaining binding | 66%
Cn1cc(-c2cc(F)cc(N3CCn4c(cc5c4CCCC5)C3=O)c2CO)cc(Nc2ccc(N3CCN(C4COC4)CC3)cn2)c1=O | enzyme activity, inhibitor | 0.1 µM | inhibition | 9%
